The full list was thinned out, with hits kept by preference.
RORA inh: inhibitors of orphan receptor RORA, primary screen, cell-based, luminescence. Nuclear receptor ROR-alpha (Homo sapiens), P35398. CHO-K1 Gal4-RORA LBD luciferase reporter. inhibition, % at 10 µM. 0.43% of 65,000 active;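 active means inhibition above the mean of all tested compounds plus 3 SD, cut at about 52% in these data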
Target sequence (P35398 whole entry, looked up, the tested form may be a part): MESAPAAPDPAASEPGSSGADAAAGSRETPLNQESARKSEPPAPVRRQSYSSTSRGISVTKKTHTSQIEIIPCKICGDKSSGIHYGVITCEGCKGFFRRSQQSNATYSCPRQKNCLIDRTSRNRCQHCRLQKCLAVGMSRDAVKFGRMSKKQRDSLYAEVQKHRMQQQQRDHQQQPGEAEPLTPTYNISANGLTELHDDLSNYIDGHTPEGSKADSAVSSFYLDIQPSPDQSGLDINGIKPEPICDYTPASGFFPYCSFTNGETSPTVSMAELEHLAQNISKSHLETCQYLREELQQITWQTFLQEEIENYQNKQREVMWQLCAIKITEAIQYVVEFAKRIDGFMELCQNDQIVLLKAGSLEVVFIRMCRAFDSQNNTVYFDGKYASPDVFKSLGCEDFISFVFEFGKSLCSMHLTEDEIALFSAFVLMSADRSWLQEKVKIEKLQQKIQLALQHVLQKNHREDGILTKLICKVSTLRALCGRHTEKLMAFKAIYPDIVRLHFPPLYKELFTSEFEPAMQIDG
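Test system: CHO-K1 cells with Gal4-hRORA LBD fusion and pG5-luc reporter | Timing: 20 h compound treatment, 37 °C | Detection: Luminescence from basal luciferase reporter expression | Read-out basis: % inhibition of basal luciferase versus +RORA/-RORA DMSO controls | Repeats: One measurement per compound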
A number is an active result; 0 = inactive.

SMILES	RORA inh
C/C(=C\C(=O)c1ccc(C)o1)Nc1ccc(C(=O)O)cc1C	0
CCCc1cc(N2CCCC(C(=O)Nc3ccc(OC)cc3OC)C2)n2ncnc2n1 (centres undefined)	0
O=C(C1CCCN(S(=O)(=O)c2cccs2)C1)N1CCN(C2CCCCC2)CC1 (centres undefined)	0
CC1CCCC(C)N1C(=O)c1cc(-c2cccs2)on1 (centres undefined)	0
COc1ccc(Nc2nc(C)c3ccccc3n2)cc1	0
COc1ccc(C2(C(=O)NCC3CCCO3)CCOCC2)cc1 (centres undefined)	0
O=C(Sc1nnc(-c2ccccc2)o1)N1c2ccccc2Sc2ccccc21	0
COc1ccc(CC(=O)Nc2cccc(-c3nnc(-c4cccc(C)c4)o3)c2)cc1OC	87
COc1ccc(-n2c(=O)c3ccccc3n(CC(=O)NC3CCCC3)c2=O)c(OC)c1	0
Cc1ccc2nsnc2c1S(=O)(=O)N1CCN(Cc2ccc3c(c2)OCO3)CC1	0
CC(=O)Nn1c(-c2ccccc2)cc2ccccc21	0
O=C(CSc1cn(Cc2ccccc2)c2ccccc12)Nc1nccs1	0
O=C(NCCC1=CCCCC1)N[C@@H](Cc1ccccc1)C(=O)O	0
CCOc1ccc(-c2cc(CCCC(=O)NCc3ccco3)no2)cc1	58
Cc1cccc(NC(=O)c2cc3ccccc3c(=O)o2)n1	0
Cc1cc(C(=O)CSc2nnc(-c3ccco3)o2)c(C)n1Cc1ccco1	0
CN1CCN(S(=O)(=O)c2ccc(Br)s2)CC1	0
CC(=O)OC1=C(C#N)Cn2ccc3cccc1c32	0
CCC(C)(C(=O)NC1CCCCC1)N(C(=O)c1cnccn1)c1c(C)n(C)n(-c2ccccc2)c1=O (centres undefined)	0
NC(=O)C1CCN(C(=O)CSCc2ccccc2Cl)CC1	0
CCOc1ccc(-c2cc(CCCC(=O)NCCc3ccc(OC)c(OC)c3OC)no2)cc1	57
N#C/C(=C/c1ccc(N2CCCCCC2)o1)c1ccc(F)cc1	62.1
CCOC(=O)c1c(C)c(C(=O)NCc2ccc3c(c2)OCO3)c(C)n1C	0
COc1ccc(CCn2c(=N)c(C#N)cc3c(=O)n4ccccc4nc32)cc1	0
COc1ccccc1-c1nc(-c2ccncc2)no1	0
SMILES	RORA inh
Oc1c(CN2CCN(c3ccccn3)CC2)cc(Cl)c2cccnc12	60
Clc1nc2sccn2c1/C=N/n1cnc2ccccc21	0
COc1cccc(-n2c(SC)nnc2-c2cnccn2)c1	0
COc1ccccc1NC(=O)COc1ccc(/C=N/n2cnnc2)cc1OC	0
Cc1cc(C(=O)Nc2cccc(C(=O)O)c2)oc1C	74
COc1ccc(CNC(=O)c2cc3c(C)nc4ccccc4c3o2)c(OC)c1	55.4
CCS(=O)(=O)N1CCC(C(=O)NCCCN2CCCC2)CC1	0
CCc1nnc2sc(-c3ccc(NC(=O)c4ccc5c(c4)OCCO5)cc3)nn12	0
O=c1c2[nH]c3ccccc3c2ncn1C1CCCCC1	0
COc1ccc(C(=O)c2ccccc2)c(O)c1	0
COc1cc(-c2nnc(COc3ccc4ccccc4c3)o2)cc(OC)c1OC	0
Cn1cc(Cl)c(-c2nc3ccccc3[nH]2)n1	0
O=C(CSC1=NCCS1)Nc1ccnc2ccccc12	73
COCCCN(C(C)=O)c1nc(-c2ccc(OC)cc2)cs1	0
Cc1nn(-c2ccccc2)c(Cl)c1C(=O)N1CCN(c2ncnc3c2cnn3-c2ccccc2)CC1	0
O=S(=O)(Nc1nc2ccccc2nc1NCc1ccco1)c1cccs1	0
COc1cc(C(=S)N2CCCCC2)ccc1OCC(=O)N1CCCC1	0
CC(C)n1c(=S)[nH]c2c1c(=O)[nH]c(=O)n2C	0
COc1ccc(NC(=O)Nc2cccc(OC)c2)cc1	0
O=C(Nc1ccc(S(=O)(=O)N2CCCC2)cc1)c1ccc(CN2CCOCC2)cc1	0
CCOC(=O)Cc1csc(NC(=O)CSc2nnc(-c3ccc(OC)cc3)n2C)n1	0
COc1ccc(S(=O)(=O)NCc2ccco2)cc1-c1nnc2c3ccccc3c(C)nn12	0
COc1cccc(-c2cc(C(=O)N3C(C)CCCC3C)no2)c1 (centres undefined)	0
Cc1cc(/C=N/n2cnnc2)c(C)n1-c1ccc(OCc2ccc(F)cc2)cc1	70
CC1CCc2nc(NC(=O)c3ccco3)sc2C1 (centres undefined)	62
SMILES	RORA inh
CCOCC(=O)Nc1nnc(C2CCCCC2)s1	0
CCc1ccc(-c2nnn(CCC(=O)OC)n2)cc1	53
c1ccc2c(c1)CCN(c1ncnc3c1[nH]c1ccccc13)C2	89
CC(C)C(=O)Nc1ccc2c(c1)C(=O)N(CCC(=O)O)C2=O	0
COc1ccc(N2CCN(C(=O)CSc3nnc(CNc4ccccc4)o3)CC2)cc1	0
COc1cccc(N2CCN(c3ncnc4c3[nH]c3ccc(F)cc34)CC2C)c1 (centres undefined)	95
Nc1nc2ccc(Oc3ccccc3)cc2s1	0
CC(C)Oc1ccc(C2c3c(oc4ccccc4c3=O)C(=O)N2CCCN2CCOCC2)cc1 (centres undefined)	0
COC(=O)/C=C/S(=O)(=O)c1ccc(NC(C)=O)cc1	0
COc1ccc(-c2nc(CS(=O)CC(=O)NCc3ccco3)c(C)o2)cc1 (centres undefined)	0
CC(C)C(=O)N1CCN(C2=NS(=O)(=O)c3ccccc32)CC1	0
CC1(C)CC(=O)c2cnc(NC(=O)C3CCCC3)nc2C1	0
CCOC(=O)C1CCN(c2ncnc3c2cnn3-c2ccc(Cl)cc2)CC1	66
Cc1occc1-c1nnc(SCC(=O)N2c3ccccc3CCc3ccccc32)n1C	0
Brc1cccc(-c2nnc(-c3ccccc3)o2)c1	0
Cc1c(C(=O)Nc2ccccc2)sc2nc(-c3ccccc3)cn12	0
COc1ccc(NC(=O)CN2CCN(CC(=O)Nc3ccccc3F)CC2)c(OC)c1	0
Cn1c(=O)c2c(SCc3ccccn3)nc(-c3ccccc3)nc2n(C)c1=O	0
CC(=O)Nc1ccccc1OCC(=O)c1cc(C)n(Cc2cccs2)c1C	89
O=c1oc2ccccc2n1CSc1nc2ccccc2s1	0
CC(=O)N1CCc2cc(C(=O)CN3CCN(C(=O)c4ccco4)CC3)ccc21	0
Oc1c(CN2CCCCC2)cc(COCc2ccccc2)c2cccnc12	53
COc1ccc(CN2CCCCC2C)c(C)c1C (centres undefined)	0
CCOc1ccccc1C(=O)Nc1ccc(-c2nnc(-c3ccc(C)cc3)o2)cc1	0
O=C(Cn1cnc2ccccc2c1=O)NCC(=O)N1CCN(c2ccccn2)CC1	0
SMILES	RORA inh
Cc1nc(SCc2cccc(F)c2)[nH]c(=O)c1C#N	0
Cc1cccc(-n2ncc3c(N(CCO)CCO)ncnc32)c1	0
c1ccc(CSc2nnc(SCc3ccccn3)s2)nc1	0
CCCC(=O)Nc1nc(-c2ccc3c(c2)OCCO3)cs1	0
C(=N\n1cnnc1)/c1ccc(OC2CSC2)cc1	0
CCOC(=O)c1ccc(NS(=O)(=O)N2CCCCCC2)cc1	0
Cc1csc(SCc2ccccc2C(=O)O)n1	0
COc1ccc(C(=O)CN2CCN(c3ccc(F)cc3)CC2)cc1OC	0
COc1ccc(NC(=O)c2cc(-c3ccc(C)o3)nc3ccccc23)cc1OC	0
CCOC(=O)c1[nH]c(C)c(C(=O)c2cc(F)ccc2F)c1C	0
CC1(C)N=C(c2ccc(Cl)cc2Cl)C(=O)N1	0
Cc1ccc(-c2csc(N3CCC(NS(=O)(=O)c4ccc5c(c4)OCCO5)CC3)n2)cc1	70
CCC(C)NC(=O)c1cc(-c2ccc(OC)cc2)on1 (centres undefined)	0

Screening results (PubChem)
